Results collected from several papers.
Lines come from different studies, so protocols differ.
Target: Carbonic anhydrase 1 (CA1, Homo sapiens, UniProt P00915)
Observed: enzyme activity
Action: inhibitor

SMILES | test | endpoint | value
N#C[Se]Cc1cc(=O)oc2cc(O)ccc12 | stopped-flow | Ki | > 100000 nM
CC(C)c1cc2c(c(O)c1O)[C@@]13CCCC(C)(C)[C@@H]1[C@H](OC3=O)[C@H]2O |  | Ki | 0.12 nM
O=C(Nc1ccc2c(c1)C=CCP(=O)(O)O2)c1ccccc1I | stopped-flow | Ki | > 10000 nM
Cc1cc(=O)oc2cc(OCCCC[Se]C#N)ccc12 | stopped-flow | Ki | > 100000 nM
Cc1ccc([C@@H]2[C@@H](C(=O)c3cccs3)[C@H](c3ccco3)[C@H]3/C(=N\NC(N)=S)c4ccccc4[C@H]32)cc1 (racemic) | absorbance | IC50 | 413 nM
CC(C)c1cc2c(c(O)c1O)[C@@]1(C(=O)O)CCCC(C)(C)[C@@H]1CC2 |  | IC50 | 3.1 nM
NC(=S)N/N=C1/c2ccccc2[C@@H]2[C@H]1[C@@H](c1ccc(C(F)(F)F)cc1)[C@H](C(=O)c1ccc(C(F)(F)F)cc1)[C@H]2c1ccc(C(F)(F)F)cc1 (racemic) | absorbance | IC50 | 570 nM
Cc1ccc(C(=O)Nc2ccc3c(c2)C=CCP(=O)(O)O3)cc1 | stopped-flow | Ki | > 10000 nM
CC(C)c1cc2c(c(O)c1O)[C@@]13CCCC(C)(C)[C@@H]1[C@@H](O)[C@@H]2OC3=O |  | IC50 | 1.63 nM
O=C(Nc1cccc(Cl)c1)Nc1ccc2c(c1)C=CCP(=O)(O)O2 | stopped-flow | Ki | > 10000 nM
CC(C)c1cc2c(c(O)c1O)[C@@]13CCCC(C)(C)[C@@H]1C[C@@H]2OC3=O |  | Ki | 2.3 nM
COc1ccc(NC(=O)Nc2ccc3c(c2)C=CCP(=O)(O)O3)cc1 | stopped-flow | Ki | > 10000 nM
NC(=S)N/N=C1/c2ccccc2[C@@H]2[C@H]1[C@@H](c1ccoc1)[C@H](C(=O)c1ccco1)[C@H]2c1ccoc1 | absorbance | IC50 | 434 nM
O=C(Nc1ccc2c(c1)C=CCP(=O)(O)O2)c1ccc(F)cc1 | stopped-flow | Ki | > 10000 nM
COc1ccc(C(=O)[C@@H]2[C@@H](c3ccc(OC)cc3)[C@@H]3c4ccccc4/C(=N/NC(N)=S)[C@@H]3[C@H]2c2ccc(OC)cc2)cc1 (racemic) | absorbance | IC50 | 1070 nM
